Test results reported in ChEMBL document CHEMBL1140138, “Novel opioid peptide derived antagonists containing (2S)-2-methyl-3-(2,6-dimethyl-4-carbamoylphenyl)propanoic acid [(2S)-Mdcp]” (J Med Chem, 2008).
Bridge positions count the residues as written; N and C are the ends. Square brackets hold non-standard residues; d marks the D form. Peptide text beside a SMILES is read from it. * marks the point of attachment. Phe(4-NO2) = N[C@@H](Cc1ccc([N+](=O)[O-])cc1)C(=O)O; X1 = Cc1cc(C(N)=O)cc(C)c1C[C@H](C)C(=O)*; Phe(4-F) = N[C@@H](Cc1ccc(F)cc1)C(=O)O; d2Nal = N[C@H](Cc1ccc2ccccc2c1)C(=O)O; Dmt = Cc1cc(O)cc(C)c1C[C@H](N)C(=O)O; dPen = CC(C)(S)[C@@H](N)C(=O)O; Pen = CC(C)(S)[C@H](N)C(=O)O; Sar = CNCC(=O)O

Legend:
[1] = molecular target: Mu-type opioid receptor (Cavia porcellus, UniProt P97266); assay: (§1) Antagonist activity against mu opioid receptor in guinea pig ileum assessed as effect on TAPP-induced response; type: functional, tissue-based
How it was run: (§2)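 Isolated tissue bioassays: mu and kappa antagonism measured in guinea pig ileum, delta antagonism in mouse vas deferens. Antagonist potency expressed as Ke (nM).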

[2] = molecular target: Kappa-type opioid receptor (Cavia porcellus) (UniProt P41144); assay: Antagonist activity against kappa opioid receptor in guinea pig ileum assessed as effect on U50488-induced response; type: functional, tissue-based; how it was run: as §2
[3] = molecular target: Kappa-type opioid receptor (Cavia porcellus, UniProt P41144); assay: Displacement of [3H]U69593 from kappa opioid receptor in guinea pig brain membrane; type: cell membranes
[4] = molecular target: Mu-type opioid receptor (Cavia porcellus) (UniProt P97266); assay: as §1; type: functional, tissue-based; how it was run: as §2
[5] = molecular target: Delta-type opioid receptor (Mus musculus) (UniProt P32300); assay: (§3) Antagonist activity against delta opioid receptor in mouse vas deference assessed as effect on DPDPE-induced response; type: functional; how it was run: as §2
[6] = molecular target: Delta-type opioid receptor (Mus musculus, UniProt P32300); assay: as §3; type: functional; how it was run: as §2
[7] = molecular target: Mu-type opioid receptor (Rattus norvegicus, UniProt P33535); assay: Displacement of [3H]DAMGO from mu opioid receptor in rat brain membrane; type: cell membranes
How it was run: (§4)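 Opioid receptor binding in rat brain membrane preparations. Affinity expressed as Ki (nM).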

[8] = molecular target: Delta-type opioid receptor (Rattus norvegicus, UniProt P33533); assay: Displacement of [3H]DSLET from delta opioid receptor in rat brain membrane; type: cell membranes; how it was run: as §4
Chain of Delta-type opioid receptor (Rattus norvegicus, UniProt P33533) (P33533 whole entry): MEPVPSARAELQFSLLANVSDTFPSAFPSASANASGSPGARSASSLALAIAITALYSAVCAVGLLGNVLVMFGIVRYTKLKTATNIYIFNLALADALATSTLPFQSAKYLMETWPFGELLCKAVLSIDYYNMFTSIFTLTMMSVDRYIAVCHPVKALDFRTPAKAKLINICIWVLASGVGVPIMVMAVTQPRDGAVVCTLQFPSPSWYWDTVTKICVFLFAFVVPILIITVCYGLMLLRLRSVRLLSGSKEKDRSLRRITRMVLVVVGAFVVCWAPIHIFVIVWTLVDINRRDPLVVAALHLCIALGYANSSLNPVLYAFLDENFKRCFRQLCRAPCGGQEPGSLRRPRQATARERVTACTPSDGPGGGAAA

Chain of Mu-type opioid receptor (Cavia porcellus) (P97266 whole entry): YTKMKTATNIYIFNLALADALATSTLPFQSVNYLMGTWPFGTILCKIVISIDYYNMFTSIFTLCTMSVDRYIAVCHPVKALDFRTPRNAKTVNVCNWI
Chain of Mu-type opioid receptor (Cavia porcellus, UniProt P97266) (P97266 whole entry): as above
Chain of Delta-type opioid receptor (Mus musculus) (P32300 whole entry): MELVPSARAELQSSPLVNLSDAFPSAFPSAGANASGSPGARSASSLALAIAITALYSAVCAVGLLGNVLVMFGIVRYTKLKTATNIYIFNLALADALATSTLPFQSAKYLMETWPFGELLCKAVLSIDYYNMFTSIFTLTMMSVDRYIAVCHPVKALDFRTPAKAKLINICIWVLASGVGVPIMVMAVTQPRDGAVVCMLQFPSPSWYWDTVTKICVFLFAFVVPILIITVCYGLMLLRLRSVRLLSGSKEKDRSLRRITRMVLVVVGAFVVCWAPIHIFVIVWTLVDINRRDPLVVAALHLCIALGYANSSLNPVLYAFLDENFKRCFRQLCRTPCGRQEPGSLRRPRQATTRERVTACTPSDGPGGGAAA
Chain of Kappa-type opioid receptor (Cavia porcellus) (P41144 whole entry): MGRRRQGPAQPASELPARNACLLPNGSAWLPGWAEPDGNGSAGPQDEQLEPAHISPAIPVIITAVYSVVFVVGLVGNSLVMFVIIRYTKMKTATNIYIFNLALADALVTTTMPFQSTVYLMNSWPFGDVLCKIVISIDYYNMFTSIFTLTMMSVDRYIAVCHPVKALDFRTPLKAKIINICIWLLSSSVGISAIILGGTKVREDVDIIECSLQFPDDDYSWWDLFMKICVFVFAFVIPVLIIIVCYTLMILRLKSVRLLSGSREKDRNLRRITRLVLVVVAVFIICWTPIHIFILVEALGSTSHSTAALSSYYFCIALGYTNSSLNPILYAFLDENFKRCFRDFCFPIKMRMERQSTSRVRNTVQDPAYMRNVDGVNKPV
Chain of Kappa-type opioid receptor (P41144 whole entry): as above
Chain of Mu-type opioid receptor (Rattus norvegicus, UniProt P33535) (P33535 whole entry): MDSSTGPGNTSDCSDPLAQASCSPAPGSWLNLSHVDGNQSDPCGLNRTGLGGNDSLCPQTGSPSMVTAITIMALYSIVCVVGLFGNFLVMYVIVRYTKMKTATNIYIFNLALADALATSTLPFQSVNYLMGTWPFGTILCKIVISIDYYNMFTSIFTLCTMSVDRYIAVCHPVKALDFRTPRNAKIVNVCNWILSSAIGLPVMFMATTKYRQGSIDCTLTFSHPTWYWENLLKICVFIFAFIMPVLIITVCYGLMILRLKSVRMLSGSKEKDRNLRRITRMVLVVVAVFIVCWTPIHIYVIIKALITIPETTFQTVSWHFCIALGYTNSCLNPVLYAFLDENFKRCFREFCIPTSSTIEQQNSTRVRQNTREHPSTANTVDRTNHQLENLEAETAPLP
Chain of Delta-type opioid receptor (Mus musculus, UniProt P32300) (P32300 whole entry): as the sequence (P32300 whole entry) above

Structure (SMILES): Cc1cc(O)cc(C)c1C[C@H](N)C(=O)N1CCC[C@H]1C(=O)N[C@@H](Cc1c[nH]c2ccccc12)C(=O)N[C@H](Cc1ccc2ccccc2c1)C(N)=O [ANTANAL-1] (H-[Dmt]PW[d2Nal]-NH2)
- Ki [1]: 2.38 nM

Structure (SMILES): Cc1cc(O)cc(C)c1C[C@H](C)C(=O)N[C@@H]1CSSC[C@H](C(N)=O)NC(=O)[C@H](Cc2ccc([N+](=O)[O-])cc2)NC(=O)CNC1=O
- Ke [2]: 6.41 nM
- Ki [3]: 92.8 nM
- Ke [4]: 1.48 nM
- Ke [5]: 3.48 nM

Structure (SMILES): Cc1cc(C(N)=O)cc(C)c1C[C@H](C)C(=O)N[C@@H]1CSSC[C@H](C(N)=O)NC(=O)[C@H](Cc2ccc([N+](=O)[O-])cc2)NC(=O)CNC1=O (X1-[dC]G[Phe(4-NO2)][dC]-NH2; disulfide 1-4)
- Ke [2]: 18.9 nM
- Ke [4]: 1.24 nM
- Ke [5]: 9.78 nM

Structure (SMILES): Cc1cc(O)cc(C)c1CCC(=O)N[C@@H]1CCCCNC(=O)NC[C@@H](C(N)=O)NC(=O)[C@H](Cc2ccccc2)NC(=O)CNC1=O
- Ki [1]: 15.5 nM
- Ki [6]: 273 nM

Structure (SMILES): Cc1cc(O)cc(C)c1C[C@H](N)C(=O)N(C)CC(=O)N[C@@H](Cc1ccccc1)C(=O)N[C@H](Cc1ccc2ccccc2c1)C(N)=O (H-[Dmt][Sar]F[d2Nal]-NH2)
- Ke [4]: 2.34 nM
- Ke [5]: 305 nM

Structure (SMILES): Cc1cc(O)cc(C)c1C[C@H](C)C(=O)N[C@H]1C(=O)NCC(=O)N[C@@H](Cc2ccc(F)cc2)C(=O)N[C@H](C(=O)N[C@@H](Cc2ccccc2)C(=O)O)C(C)(C)SSC1(C)C
- Ki [7]: 406 nM
- Ke [2]: 4370 nM
- Ki [3]: 3710 nM
- Ki [8]: 2.32 nM
- Ke [4]: 668 nM
- Ke [5]: 0.785 nM

Structure (SMILES): C[C@@H](O)[C@H](NC(=O)[C@H]1NC(=O)[C@H]([C@@H](C)O)NC(=O)[C@H](CCCN)NC(=O)[C@@H](Cc2c[nH]c3ccccc23)NC(=O)[C@H](Cc2ccc(O)cc2)NC(=O)[C@@H](NC(=O)[C@H](N)Cc2ccccc2)CSSC1(C)C)C(N)=O
- IC50 [1]: 2.8 nM

Structure (SMILES): CC[C@H](C)[C@H](NC(=O)[C@H](CCCNC(=N)N)NC(=O)[C@H](CCCNC(=N)N)NC(=O)[C@H](CC(C)C)NC(=O)[C@H](Cc1ccccc1)NC(=O)CNC(=O)CNC(=O)[C@@H](C)Cc1c(C)cc(C(N)=O)cc1C)C(=O)N[C@@H](CCCNC(=N)N)C(=O)N1CCC[C@H]1C(=O)N[C@@H](CCCCN)C(N)=O
- Ki [7]: 29.6 nM
- Ke [2]: 5.96 nM
- Ki [3]: 26 nM
- Ki [8]: 27.2 nM
- Ke [4]: 401 nM
- Ke [5]: 843 nM

Structure (SMILES): Cc1cc(O)cc(C)c1C[C@H](N)C(=O)N1CCC[C@H]1C(=O)N[C@@H](Cc1ccccc1)C(=O)N[C@H](Cc1ccc2ccccc2c1)C(N)=O [ANTANAL-2] (H-[Dmt]PF[d2Nal]-NH2)
- Ki [1]: 1.52 nM

Structure (SMILES): Cc1cc(C(N)=O)cc(C)c1C[C@H](C)C(=O)N[C@H]1C(=O)NCC(=O)N[C@@H](Cc2ccc(F)cc2)C(=O)N[C@H](C(=O)N[C@@H](Cc2ccccc2)C(=O)O)C(C)(C)SSC1(C)C (X1-[dPen]G[Phe(4-F)][Pen]F-OH; disulfide 1-4)
- Ke [2]: 9980 nM
- Ke [4]: 1170 nM
- Ke [5]: 0.326 nM
